18 molecules from ChEMBL document CHEMBL1126198, “A new class of high affinity ligands for the neurokinin A NK2 receptor: psi (CH2NR) reduced peptide bond analogues of neurokinin A4-10” (J Med Chem, 1992) can be followed below.

pIC50: −log10 of the molar value. Starred links: 1 amine or outer side, 2 acyl side, 3 side chain; linkers in the order of their positions; H or OH if unused. Non-standard residues stand in square brackets, D forms with d. Residues, ends and D or L forms follow the SMILES beside them. *: point of attachment. X3 = N[C@@H](CC(=O)O)C(=O)N[C@@H](CO)CN([C@@H](Cc1ccccc1)C(=O)[*:2])[*:1]; Leuψ(CH2NH)PheNH2 = CC(C)C[C@@H](CN[C@@H](Cc1ccccc1)C(N)=O)N*; X9 = CC(C)CC(=O)N(C[C@H](CC(C)C)N*)[C@@H](CC(C)C)C(N)=O; X7 = CCCN(C[C@H](CC(C)C)N*)[C@@H](Cc1ccccc1)C(N)=O; X4 = CC(C)C[C@H](NC(=O)[C@H](CC(C)C)NCCN*)C(N)=O; X2 = CCN(C[C@H](CC(C)C)N*)[C@@H](CC(C)C)C(N)=O; X8 = CC(C)C[C@@H](CN(C)[C@@H](CC(C)C)C(N)=O)N*; X6 = CC(C)C[C@H](NC[C@H](Cc1ccccc1)N*)C(N)=O; X1 = CC(C)C[C@@H](CN[C@@H](CC(C)C)C(N)=O)N*; X5 = O=C(O)CCCN([C@@H](CO)C(=O)[*:2])[*:1]; βAla = NCCC(=O)O A value given as a limit tells only on which side of the number the result lay.

The target of one assay is T1, Substance-K receptor (Mesocricetus auratus, UniProt P51144).
T1 sequence (P51144 whole entry): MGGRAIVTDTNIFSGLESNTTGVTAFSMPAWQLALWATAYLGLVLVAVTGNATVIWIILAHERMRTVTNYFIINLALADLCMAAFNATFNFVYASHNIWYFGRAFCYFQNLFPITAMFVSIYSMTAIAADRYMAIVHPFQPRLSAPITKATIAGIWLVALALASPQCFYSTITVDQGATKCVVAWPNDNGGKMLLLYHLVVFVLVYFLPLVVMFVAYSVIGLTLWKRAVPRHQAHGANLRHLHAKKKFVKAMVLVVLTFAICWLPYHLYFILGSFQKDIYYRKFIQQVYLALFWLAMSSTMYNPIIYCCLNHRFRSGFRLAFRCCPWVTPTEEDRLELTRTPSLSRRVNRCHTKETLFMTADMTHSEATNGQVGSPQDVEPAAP
Description: Competitive inhibition of [125I]NKA binding to hamster urinary bladder Tachykinin receptor 2. It counts as single protein.

For the next assay, the system named is Cricetinae gen. sp. Briefly: Compound was evaluated for the competitive antagonism of NKA-stimulated PI (phosphatidylinositol) turnover in hamster urinary bladder tissue using [3H]inositol as radioligand. It counts as functional. To be noted: read-out: pA2 (converted). The method, boiled down: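 Chopped hamster bladder labeled 1 h at 37 °C with [3H]myo-inositol. Assay run at room temperature in Krebs-HEPES (20 mM). Total inositol phosphates isolated on ion-exchange columns eluted sequentially, starting with water. PI turnover ratio = inositol phosphates cpm / organic extraction phase cpm. Basal level taken without NKA; maximum stimulation with 1 μM NKA. Mean ± SEM of separate experiments.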

For the molecule `CC(C)C[C@@H](CN[C@@H](Cc1ccccc1)C(N)=O)NC(=O)CCNC(=O)[C@@H](NC(=O)[C@H](Cc1ccccc1)NC(=O)[C@H](CO)NC(=O)[C@@H](N)CC(=O)O)C(C)C` (H-DSFV[βAla]-{Leuψ(CH2NH)PheNH2}), the pIC50 (commonly −log10 of the IC50, conventionally taken in molar units) at Substance-K receptor is 8.00.

In turn, `CC(C)C[C@H](NC(=O)[C@H](CC(C)C)NC(=O)CNC(=O)[C@@H](NC(=O)[C@H](Cc1ccccc1)NC[C@H](CO)NC(=O)[C@@H](N)CC(=O)O)C(C)C)C(N)=O` (H-[X3]VGLL-NH2) had a pIC50 at Substance-K receptor of less than 5.00.

Turning to `CC(C)CC(=O)N(C[C@H](CC(C)C)NC(=O)CNC(=O)[C@@H](NC(=O)[C@H](Cc1ccccc1)NC(=O)[C@H](CO)NC(=O)[C@@H](N)CC(=O)O)C(C)C)[C@@H](CC(C)C)C(N)=O` (H-DSFVG-X9), at Substance-K receptor, the pIC50 is 6.79.

`CC(C)C[C@H](NC(=O)[C@H](CC(C)C)NCCNC(=O)[C@@H](NC(=O)[C@H](Cc1ccccc1)NC(=O)[C@H](CO)NC(=O)[C@@H](N)CC(=O)O)C(C)C)C(N)=O` (H-DSFV-X4) had a pIC50 at Substance-K receptor of less than 5.00.

`CC(C)C[C@H](NC(=O)[C@H](CC(C)C)NC(=O)CNC(=O)[C@@H](NC[C@H](Cc1ccccc1)NC(=O)[C@H](CO)NC(=O)[C@@H](N)CC(=O)O)C(C)C)C(N)=O` gave a pIC50 at Substance-K receptor of less than 5.00.

`CC(C)C[C@H](NC(=O)[C@H](CC(C)C)NC(=O)CNC(=O)[C@@H](NC(=O)[C@H](Cc1ccccc1)NC(=O)[C@H](CO)NCCCC(=O)O)C(C)C)C(N)=O` (H-[X5]FVGLL-NH2) showed a pIC50 at Substance-K receptor of 5.78.

Molecule `CSCC[C@H](NC(=O)[C@H](CC(C)C)NC(=O)CNC(=O)[C@H](Cc1ccccc1)NC(=O)[C@H](Cc1ccccc1)NC(=O)[C@H](CCC(N)=O)NC(=O)[C@H](CCC(N)=O)NC(=O)[C@@H]1CCCN1C(=O)[C@H](CCCCN)NC(=O)[C@@H]1CCCN1C(=O)[C@@H](N)CCCN=C(N)N)C(N)=O` [SUBSTANCE P] had a pIC50 at Substance-K receptor of 6.83.

With `CC(C)C[C@H](NC(=O)[C@H](CC(C)C)NC(=O)CNC[C@@H](NC(=O)[C@H](Cc1ccccc1)NC(=O)[C@H](CO)NC(=O)[C@@H](N)CC(=O)O)C(C)C)C(N)=O`, the pIC50 on Substance-K receptor was 5.25.

On Substance-K receptor, `CCCN(C[C@H](CC(C)C)NC(=O)CCNC(=O)[C@@H](NC(=O)[C@H](Cc1ccccc1)NC(=O)[C@H](CO)NC(=O)[C@@H](N)CC(=O)O)C(C)C)[C@@H](Cc1ccccc1)C(N)=O` (H-DSFV[βAla]-X7) had a pIC50 of 9.00. This pIC50 lies 3.75 log units higher than the previous one.

Turning to `CC(C)C[C@@H](CN[C@@H](CC(C)C)C(N)=O)NC(=O)CNC(=O)[C@@H](NC(=O)[C@H](Cc1ccccc1)NC(=O)[C@H](CO)NC(=O)[C@@H](N)CC(=O)O)C(C)C` (H-DSFVG-X1), the pIC50 at Substance-K receptor is 6.94. Besides, the Kb in the assay with Cricetinae gen. sp. was 200 nM.

For `CC(C)C[C@@H](CN[C@@H](CC(C)C)C(N)=O)NC(=O)CCNC(=O)[C@@H](NC(=O)[C@H](Cc1ccccc1)NC(=O)[C@H](CO)NC(=O)[C@@H](N)CC(=O)O)C(C)C` (H-DSFV[βAla]-X1), the pIC50 on Substance-K receptor was 6.97.

Consider `CC(C)C[C@H](NC(=O)[C@H](CC(C)C)NC(=O)CNC(=O)[C@@H](NC(=O)[C@H](Cc1ccccc1)NC(=O)[C@H](CO)NC(=O)[C@@H](N)CC(=O)O)C(C)C)C(N)=O`, for which, at Substance-K receptor, the pIC50 is 6.87.

Take `CSCC[C@H](NC(=O)[C@H](CC(C)C)NC(=O)CNC(=O)[C@@H](NC(=O)[C@H](Cc1ccccc1)NC(=O)[C@H](CO)NC(=O)[C@@H](N)CC(=O)O)C(C)C)C(N)=O`: at Substance-K receptor, the pIC50 is 8.22.

At Substance-K receptor, `CC(C)C[C@@H](CN(C)[C@@H](CC(C)C)C(N)=O)NC(=O)CNC(=O)[C@@H](NC(=O)[C@H](Cc1ccccc1)NC(=O)[C@H](CO)NC(=O)[C@@H](N)CC(=O)O)C(C)C` (H-DSFVG-X8) had a pIC50 of 6.71.

Consider `CSCC[C@H](NC(=O)[C@H](CC(C)C)NC(=O)CNC(=O)[C@@H](NC(=O)[C@H](Cc1ccccc1)NC(=O)[C@H](CO)NC(=O)[C@H](CC(=O)O)NC(=O)[C@@H](NC(=O)[C@H](CCCCN)NC(=O)[C@@H](N)Cc1cnc[nH]1)[C@@H](C)O)C(C)C)C(N)=O` [NEUROKININ A], for which the pIC50 on Substance-K receptor is 9.00.

The molecule `CC(C)C[C@@H](CN[C@@H](Cc1ccccc1)C(N)=O)NC(=O)CNC(=O)[C@@H](NC(=O)[C@H](Cc1ccccc1)NC(=O)[C@H](CO)NC(=O)[C@@H](N)CC(=O)O)C(C)C` (H-DSFVG-{Leuψ(CH2NH)PheNH2}) showed a pIC50 at Substance-K receptor of 8.05.

On Substance-K receptor, `CCN(C[C@H](CC(C)C)NC(=O)CNC(=O)[C@@H](NC(=O)[C@H](Cc1ccccc1)NC(=O)[C@H](CO)NC(=O)[C@@H](N)CC(=O)O)C(C)C)[C@@H](CC(C)C)C(N)=O` (H-DSFVG-X2) gave a pIC50 of 6.56.

Turning to `CC(C)C[C@H](NC[C@H](Cc1ccccc1)NC(=O)CNC(=O)[C@@H](NC(=O)[C@H](Cc1ccccc1)NC(=O)[C@H](CO)NC(=O)[C@@H](N)CC(=O)O)C(C)C)C(N)=O` (H-DSFVG-X6), the pIC50 at Substance-K receptor is less than 5.00.
